Results on 14 compounds are retold here after ChEMBL document CHEMBL4340525, “Tumor-Targeted Delivery of 6-Diazo-5-oxo-l-norleucine (DON) Using Substituted Acetylated Lysine Prodrugs” (J Med Chem, 2019).

Broadly, the EC50 is the concentration at which the effect is half-maximal. The low end stands for greater potency, the high end for weaker potency.

Series [1] in a line: Stability in swine jejunum assessed as parent compound remaining at 20 uM measured after 1 hr by LC-MS/MS analysis. Format: ADME, tissue-based, Sus scrofa. To be noted: pig. In a few lines: (§1)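 Washed swine jejunum was diluted 10-fold in 0.1 M potassium phosphate buffer and probe-sonicated. Prodrug was spiked at 20 µM final and incubated 1 h at 37 °C with orbital shaking. Triplicate quench in acetonitrile with losartan internal standard. Percent parent remaining by LC-MS/MS peak-area ratio.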

A short description of series [2]: Prodrug conversion in human P493B cells suspended in human plasma assessed as 6-diazo-5-oxo-L-norleucine formation at 20 uM measured after 1 hr by LC-MS/MS analysis. Format: ADME, cell-based. In a few lines:
(§2)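 Cells were grown in RPMI 1640 with 10% FBS, washed in DPBS and resuspended in human plasma at 10 million cells/mL. After 5 min preincubation at 37 °C, compound was added at 20 µM final for 1 h. The mix was centrifuged at 10 000g and the washed pellet and plasma were quantified separately. DON was read by LC-MS/MS after dabsyl chloride derivatisation, intact prodrug directly. Standard curves were made in naive cells or plasma.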

A short description of series [3]: Stability in human plasma suspended with human P493B cells at 20 uM measured after 1 hr by LC-MS/MS analysis. Format: ADME, cell-free. In a few lines: as §2
A short description of series [4]: Drug level in human P493B cells suspended in human plasma assessed as tumor cell to plasma ratio by measuring 6-diazo-5-oxo-L-norleucine formation at 20 uM measured after 1 hr by LC-MS/MS analysis. Format: ADME, cell-based. The essentials:
as §2

Series [5] in a line: Drug level in human P493B cells suspended in human plasma assessed as tumor cell to plasma ratio by measuring 6-diazo-5-oxo-L-norleucine formation at 20 uM measured after 1 hr by LC-MS/MS analysis relative to 6-diazo-5-oxo-L-norleucine alone. Format: ADME, cell-based. In a few lines:
as §2

Series [6] in a line: Stability in mouse plasma assessed as parent compound remaining at 20 uM measured after 1 hr by LC-MS/MS analysis.
A short description of series [7]: Stability in swine plasma assessed as parent compound remaining at 20 uM measured after 1 hr by LC-MS/MS analysis. To be noted: Sus scrofa, pig.
Series [8] in a line: Stability in human plasma assessed as parent compound remaining at 20 uM measured after 1 hr by LC-MS/MS analysis.
Series [9] in a line: Stability in swine liver homogenates assessed as parent compound remaining at 20 uM measured after 1 hr by LC-MS/MS analysis. As to conditions: Sus scrofa, pig, tissue homogenate.
A short description of series [10]: Stability in swine jejunum at 20 uM measured after 1 hr by LC-MS/MS analysis. As to conditions: pig. Format: ADME, tissue-based, Sus scrofa. The essentials: as §1
Series [11] in a line: Drug level in human P493B cells suspended in human plasma assessed as tumor cell to plasma ratio at 20 uM measured after 1 hr by LC-MS/MS analysis. Format: ADME, cell-based. In a few lines: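 P493B cells grown in RPMI 1640 with 10% FBS, then suspended in human plasma at 10 million cells/mL. Suspension preincubated 5 min at 37 °C, dosed to a final 20 μM, held 1 h at 37 °C, then spun to separate cells from plasma. DON and intact prodrug in pellet and plasma measured by LC-MS/MS; for DON, after dabsyl chloride derivatization. Ratio = cell DON/plasma DON.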

Series [12] is described as follows: (§3) Antiproliferative activity against human P493B cells measured after 72 hrs by CellTiter 96 aqueous one solution cell proliferation assay. In kind it is functional, cell-based. In a few lines: (§4)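 P493B lymphoma cells seeded at 20 000 cells/well in growth medium. DMSO stocks added as a 1:10 serial dilution, final 0.2% DMSO. Cells grown 72 h with compound, then given CellTiter 96 AQueous reagent for 2 h and read by absorbance at 490 nm. EC50 obtained by nonlinear regression of log-transformed data.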

The species named for a further series is Homo sapiens. The description is as §3. In kind it is functional, cell-based. The essentials:
as §4

Series [13] is described as follows: Prodrug conversion in human P493B cells suspended in human plasma assessed as (S)-isopropyl 2-amino-6-diazo-5-oxohexanoate formation measured after 1 hr by HRMS analysis. Format: ADME, cell-based. In a few lines: (§5)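 Metabolite identification: compound was incubated 1 h with 10 million P493B cells suspended in 1 mL human plasma. Cell pellets were collected and metabolites identified by HRMS.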

Series [14] can be described thus: Prodrug conversion in human P493B cells suspended in human plasma assessed as 6-diazo-5-oxo-L-norleucine formation measured after 1 hr by HRMS analysis. Format: ADME, cell-based. In a few lines: as §5

For the compound `CC(=O)NCCCC[C@H](NC(=O)[C@@H]1Cc2ccccc2CN1C(C)=O)C(=O)N[C@@H](CCC(=O)C=[N+]=[N-])C(=O)OC(C)C`, the Stability is more than 50% in series [1]; “Stable” in series [3]; 0% in [6]; 98% in series [7]; 110% in series [8]; 72% in series [9]. Further, the Drug metabolism in [2] turned out to be 0.12 µM. Moreover, the Ratio in series [4] was 46. Moreover, the “fold change (FC)” value in series [5] stood at 115.

For the compound `CC(=O)NCCCC[C@H](NC(=O)[C@H](Cc1c[nH]c2ccccc12)NC(=O)C(C)(C)C)C(=O)N[C@@H](CCC(=O)C=[N+]=[N-])C(=O)OC(C)C`, the Stability entry in series [10] is reported as “Unstable”; in [6] it was 0%; in series [7], 95%; in series [8], 88%.

Regarding `CC(=O)NCCCC[C@H](NC(=O)OC12CC3CC(CC(C3)C1)C2)C(=O)N[C@@H](CCC(=O)C=[N+]=[N-])C(=O)OC(C)C`, the Stability was more than 50% in [1], 4% in series [6], 77% in series [7] and 100% in [8].

`CCCCCCCCCCCCCCCC(=O)N[C@@H](CCCCNC(C)=O)C(=O)N[C@@H](CCC(=O)C=[N+]=[N-])C(=O)OC(C)C`: the Stability entry was “Unstable” in series [10], 30% in [6], 88% in [7] and 84% in series [8].

`[N-]=[N+]=CC(=O)CC[C@H](N)C(=O)O` [6-DIAZO-5-OXO-L-NORLEUCINE]: in series [11], the Ratio is 0.4. This compound displayed a concentration for a half-maximal effect (EC50) in series [12] of 10 µM. The Activity entry in the series filed under Homo sapiens was “Dose-dependent effect”.

For the compound `CC(=O)NCCCC[C@H](NC(=O)[C@@H]1Cc2ccccc2CN1)C(=O)N[C@@H](CCC(=O)C=[N+]=[N-])C(=O)OC(C)C`, the Stability entry was “Unstable” in series [10]; 0% in [6]; 62% in series [7]; 95% in series [8]; 0% in [9].

As for `CC(=O)NCCCC[C@H](NC(=O)Cc1c[nH]c2ccccc12)C(=O)N[C@@H](CCC(=O)C=[N+]=[N-])C(=O)OC(C)C`, the Stability is more than 50% in [1]; 0% in series [6]; 98% in series [7]; 94% in series [8]; 40% in series [9].

`CC(C)OC(=O)[C@H](CCC(=O)C=[N+]=[N-])NC(=O)[C@H](CCCCN)NC(=O)C12CC3CC(CC(C3)C1)C2`: the Drug metabolism entry in series [13] is “Metabolite_Detected”.

Turning to `CC(=O)NCCCC[C@H](NC(=O)OCC1c2ccccc2-c2ccccc21)C(=O)N[C@@H](CCC(=O)C=[N+]=[N-])C(=O)OC(C)C`, the Stability entry is recorded as “Unstable” in [10]; 2% in series [6]; 78% in series [7]; 93% in series [8]; 19% in series [9].

Consider `CC(=O)NCCCC[C@H](NC(=O)OC(C)(C)C)C(=O)N[C@@H](CCC(=O)C=[N+]=[N-])C(=O)OC(C)C`, for which the Drug metabolism entry in [2] is “Metabolite_Detected”. The Stability result in series [3] is listed as “Stable”; in series [6] it was 1%; in series [7] it was 85%; in series [8], 95%. Moreover, the Ratio in series [4] is 13. In addition, the “fold change (FC)” value in [5] turned out to be 32.

In the case of `CC(C)OC(=O)[C@@H](N)CCC(=O)C=[N+]=[N-]`, the Drug metabolism result in [14] is recorded as “Metabolite_Detected”.

With `CC(=O)NCCCC[C@H](NC(=O)[C@H](Cc1c[nH]c2ccccc12)NC(C)=O)C(=O)N[C@@H](CCC(=O)C=[N+]=[N-])C(=O)OC(C)C`, the Stability was more than 50% in series [1]; “Stable” in [3]; 0% in [6]; 75% in series [7]; 102% in [8]; 67% in series [9]. Besides, in series [2], the Drug metabolism result is given as “Metabolite_Detected”. In series [4], the Ratio was 11. In [5], the “fold change (FC)” value stood at 30.

With `CCCCCCCC(=O)N[C@@H](CCCCNC(C)=O)C(=O)N[C@@H](CCC(=O)C=[N+]=[N-])C(=O)OC(C)C`, the Stability in series [1] is more than 50%; in [6] it was 0%; in [7] it was 91%; in [8], 95%.

As to `CC(=O)NCCCC[C@H](NC(=O)[C@@H](N)Cc1c[nH]c2ccccc12)C(=O)N[C@@H](CCC(=O)C=[N+]=[N-])C(=O)OC(C)C`, the Stability entry in series [10] is “Unstable”; in series [6], 0%; in [7] it was 19%; in series [8] it was 7%; in series [9] it was 0%.
